Measurements pooled from the literature.
Lines come from different studies, so protocols differ.
Target: Phosphatidylinositol 4-phosphate 5-kinase type-1 gamma (PIP5K1C, Homo sapiens, UniProt O60331)

Compound	assay	conditions	measurement	value
C1=C/COCc2cc(ccc2OCCN2CCCC2)Nc2nccc(n2)-c2cccc(c2)COC/1	binding	0.1 µM	remaining binding	60%
CCCCC(=O)Nc1ccc(-c2ccc3ncn(CCC)c(=O)c3c2)cn1	binding, competition with immobilised ligand	0.5 µM	remaining binding	96%
CC#CC(=O)N1CCC[C@H]1c1nc(-c2ccc(C(=O)Nc3ccccn3)cc2)c2c(N)nccn12	enzyme activity, inhibitor	1 µM	inhibition	0%
COc1ccc2[nH]c3c4[nH]c5ccc(OC)cc5c4c4c(c3c2c1)C(=O)NC4=O	binding	1 µM	remaining binding	81%
COc1ccc2oc(-c3ccc4nc(N)oc4c3)c/c(=N\c3ccccc3NC(=O)CCN)c2c1	binding	1 µM	remaining binding	102%
Cc1ccc(NC(=O)c2ccnc(C(F)(F)F)c2)cc1-c1cc(OCCO)nc(N2CCOCC2)c1	binding	1 µM	remaining binding	98%
CO[C@@H]1[C@H](N(C)C(=O)c2ccccc2)C[C@H]2O[C@]1(C)n1c3ccccc3c3c4c(c5c6ccccc6n2c5c31)C(=O)NC4	enzyme activity, inhibitor	1 µM	inhibition	11%
CC(C)S(=O)(=O)c1ccc2nccc(Nc3ccc4sc(C5CCCC5)nc4c3)c2c1	enzyme activity, inhibitor	1 µM	activity vs control	105%
